Paper PMC4464187 (EXCLI Journal, 2014)
Where two headings read alike, the source gives them in different places.

Columns and labels:
[1] = test system: TNF-α levels in the plasma; assay: Measurement of TNF-α production in plasma of LPS-treated SD rats; assay type: in vivo, female Sprague Dawley rats; settings: LPS 5 mg/Kg i.p., blood 2 h after LPS; for TNF-α plasma level: LPS group 1623 pg/mL
Method in brief: (§1)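 Female Sprague Dawley rats, 200-250 g, n = 5 per group. Oral doses are given at 12 h intervals: test compound at 20 and 40 mg/Kg, vehicle 10 % Tween 80, or dexamethasone 5 mg/Kg as positive control. LPS 5 mg/Kg is given i.p. 2 h after the final dose. Blood is taken 2 h (TNF-α) or 6 h (IL-1ß) after LPS. Plasma is assayed by rat sandwich ELISA. Mean ± SD, one-way ANOVA with Dunnett's test.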

[2] = test system: IL-1ß levels in the plasma; assay: Measurement of IL-1ß production in plasma of LPS-treated SD rats; assay type: in vivo, female Sprague Dawley rats; settings: LPS 5 mg/Kg i.p., blood 6 h after LPS; for IL-1ß plasma level: LPS group 912 pg/mL
Method in brief: as §1

[3] = test system: TNF-α production in LPS stimulated RAW 264.7 cells; assay: TNF-α assay; assay type: cell-based; settings: Mus musculus, RAW264.7, 6 h, read-out: IC50 for inhibition of TNF-α RAW 264.7
[4] = test system: TNF-α production in LPS stimulated J774A.1 cells; assay: TNF-α assay; assay type: cell-based; settings: Mus musculus, J774.A1, 6 h, read-out: IC50 for inhibition of TNF-α J774A.1
Method in brief: (§2)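 Cells cultured in DMEM with heat-inactivated 10 % FBS, penicillin and streptomycin at 37 °C, 5 % CO2. Test compound in DMSO/water is added at several concentrations for 1 h, then LPS (E. coli 026:B6) 1 µg/mL is added. Incubation runs 6 h for TNF-α and 12 h for IL-1ß. Supernatant cytokine is measured by mouse sandwich ELISA at 450 nm, with curcumin and dexamethasone as standards. Triplicates.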

[5] = test system: IL-1ß production in LPS stimulated RAW 264.7 cells; assay: IL-1ß assay; assay type: cell-based; settings: Mus musculus, RAW264.7, 12 h, read-out: IC50 for inhibition of IL-1β RAW 264.7
Method in brief: as §2

[6] = test system: IL-1ß production in LPS stimulated J774A.1 cells; assay: IL-1ß assay; assay type: cell-based; settings: Mus musculus, J774.A1, 12 h, read-out: IC50 for inhibition of IL-1β J774A.1
[7] = test system: NO release in LPS stimulated RAW 264.7 cells; assay: NO inhibitory assay; assay type: cell-based; settings: Mus musculus
Method in brief: (§3)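 Cells are kept in DMEM with 10 % heat-inactivated FBS and antibiotics under 5 % CO2 at 37 °C. They are pretreated 1 h with varied concentrations of test compound (DMSO/water), then stimulated with 1 µg/mL LPS (E. coli 026:B6) for 24 h at 37 °C. Supernatant is mixed 1:1 with modified Griess reagent for 30 min and read at 540 nm. Curcumin and L-NAME serve as standards. Triplicates.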

[8] = test system: NO release in LPS stimulated J774A.1 cells; assay: NO inhibitory assay; assay type: cell-based; settings: Mus musculus, J774.A1, 24 h, read-out: IC50 for NO inhibition J774A.1
Method in brief: as §3

[9] = RAW264.7, 24 h, read-out: IC50 for NO inhibition RAW 264.7
[10] = RAW264.7, read-out: IC50 for NO inhibition, range over both cells

Row | Compound | reduction of TNF-α production ([1]; 5 mg/kg p.o.) [%] | TNF-α plasma level ([1]; 5 mg/kg p.o.) [pg/mL] | reduction of IL-1ß production ([2]; 5 mg/kg p.o.) [%] | IL-1ß plasma level ([2]; 5 mg/kg p.o.) [pg/mL] | IC50 [3] [µM] | IC50 [4] [µM] | IC50 [5] [µM] | IC50 [6] [µM] | IC50 [7, 9] [µM] | IC50 [7, 10] [µM] | IC50 [8] [µM] | reduction of TNF-α production ([1]; 40 mg/kg p.o.) [%] | TNF-α plasma level ([1]; 40 mg/kg p.o.) [pg/mL] | reduction of IL-1ß ([2]; 40 mg/kg p.o.) [%] | IL-1ß plasma level ([2]; 40 mg/kg p.o.) [pg/mL]
1 | C[C@@H]1C[C@H]2[C@@H]3CCC4=CC(=O)C=C[C@]4(C)[C@@]3(F)[C@@H](O)C[C@]2(C)[C@@]1(O)C(=O)CO [Dexamethasone, reference compound] | 75.8 | 394 | 63.0 | 338 | – | – | – | – | – | – | – | – | – | – | –
2 | CCOC(=O)c1cc(O)c(O)c(O)c1 [compound 3, ethyl gallate] | – | – | – | – | 17.3 ± 4.61 | 23.4 ± 2.67 | 36.9 ± 3.35 | 39.5 ± 2.86 | – | – | – | – | – | – | –
3 | CC(/C=C/C=C(\C)C(=O)O)=C\C=C\C=C(C)\C=C\C=C(/C)C(=O)O [compound 4, crocetin] | – | – | – | – | 20.4 ± 2.48 | 22.2 ± 3.83 | 35.4 ± 2.34 | 41.1 ± 1.69 | 23.4 ± 2.62 | 23.4 to 25.6 | 25.6 ± 2.47 | 43.6 | 914 | 39.8 | 549
4 | O=C(O)/C=C/c1ccc(O)c(O)c1 [compound 7, Caffeic acid] | – | – | – | – | 45 ± 1.93 | 49.6 ± 1.33 | 59.3 ± 2.94 | 62.3 ± 2.94 | 19.2 ± 4.97 | – | 78 ± 3.94 | – | – | – | –
5 | O=C(O)c1cc(O)c(O)c(O)c1 [compound 10, gallic acid] | – | – | – | – | 23.8 ± 2.14 | 29.3 ± 3.12 | 42.1 ± 3.62 | 47.6 ± 1.67 | – | – | – | – | – | – | –
6 | CC/C=C\C[C@H]1C(=O)CC[C@@H]1CC(=O)O [compound 11, jasmonic acid] | – | – | – | – | 39.4 ± 2.85 | 41.4 ± 1.67 | 57.9 ± 0.61 | 59.2 ± 2.25 | 29.4 ± 1.65 | 21.3 to 29.4 | 21.3 ± 1.35 | 48.9 | 830 | 54.2 | 418
7 | N[C@@H](Cn1ccc(=O)c(O)c1)C(=O)O [compound 12, L-mimosine] | – | – | – | – | 25.2 ± 2.48 | – | 64.2 ± 2.53 | 65.8 ± 1.86 | 19.2 ± 1.53 | 19.2 to 21.2 | 21.2 ± 1.36 | 60.7 | 639 | 16.3 | 763
8 | CC(/C=C/C=C(\C)C(=O)O[C@@H]1O[C@H](CO[C@@H]2O[C@H](CO)[C@@H](O)[C@H](O)[C@H]2O)[C@@H](O)[C@H](O)[C@H]1O)=C\C=C\C=C(C)\C=C\C=C(/C)C(=O)O[C@@H]1O[C@H](CO[C@@H]2O[C@H](CO)[C@@H](O)[C@H](O)[C@H]2O)[C@@H](O)[C@H](O)[C@H]1O [compound 14, crocin] | – | – | – | – | 22.4 ± 1.08 | 25.2 ± 2.56 | 29.2 ± 3.69 | 31.2 ± 2.64 | 27.2 ± 4.51 | 27.2 to 31.5 | 31.5 ± 1.25 | 48.4 | 836 | 50.2 | 456
